Calls of active or inactive are those of the source. The calls are words filed in the database; no cut-off is given here.
Experiments:
T47D [1] = assay: Induction of morphological changes in human T47D cells at 10 uM incubated for 48 hrs by Hoechst 33342, SYTO14, Phalloidin-594, Wheat germ agglutinin-594, Concavalin-488, MitoTracker DeepRed staining based wide field fluorescent microscopic method; type: functional, cell-based
Method in brief: (§1)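 Parental HCC1954 or T47D cells were seeded at 3000 cells/well in 96-well or 1500 cells/well in 384-well optical imaging plates and grown 24 h. Compounds were given for 48 h at up to 10 μM, with 0.1% DMSO and 0.3 μM staurosporine controls. Cells were fixed in 4% paraformaldehyde for 30 min at RT, then Cell Painting stained for 30 min in the dark […]. Imaging used wide-field fluorescence, and nuclei were segmented from the Hoechst channel and counted.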

T47D [2] = assay: Antiproliferative activity against human T47D cells assessed reduction in cell number at 10 uM incubated for 72 hrs by Alamar blue assay; type: functional, cell-based
Method in brief: (§2)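 Parental cells in DMEM with 10% FBS and 2 mM L-glutamine at 37 °C, 5% CO2. Seeded in 96-well plates at a line-optimized density (HCC1954 and T47D, 3000 cells/well) and grown 24 h before treatment. Compounds were incubated 72 h, with 0.1% DMSO (v/v) controls. Alamar Blue was added at 10% v/v for 3 h. Fluorescence was read at ex 540/em 590 nm and normalized to plate DMSO wells.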

HCC1954 [3] = assay: Induction of morphological changes in human HCC1954 cells at 10 uM incubated for 48 hrs by Hoechst 33342, SYTO14, Phalloidin-594, Wheat germ agglutinin-594, Concavalin-488, MitoTracker DeepRed staining based wide field fluorescent microscopic method; type: functional, cell-based; method in brief: as §1
HCC1954 [4] = assay: Antiproliferative activity against human HCC1954 cells assessed as reduction in cell number at 10 uM incubated for 72 hrs Alamar blue assay; type: functional, cell-based; method in brief: as §2
T47D [5] = assay: Induction of morphological changes in human T47D cells assessed as number of nuclei incubated for 48 hrs by Hoechst 33342, SYTO14, Phalloidin-594, Wheat germ agglutinin-594, Concavalin-488, MitoTracker DeepRed staining based wide field fluorescent microscopic method; type: functional, cell-based; method in brief: as §1
T47D [6] = assay: Antiproliferative activity against human T47D cells assessed as cell viability incubated for 72 hrs Alamar blue assay; type: functional, cell-based; method in brief: as §2
HCC1954 [7] = assay: Induction of morphological changes in human HCC1954 cells assessed as number of nuclei incubated for 48 hrs by Hoechst 33342, SYTO14, Phalloidin-594, Wheat germ agglutinin-594, Concavalin-488, MitoTracker DeepRed staining based wide field fluorescent microscopic method; type: functional, cell-based; conditions: HCC1954, 48 h; method in brief: as §1
HCC1954 [8] = assay: Antiproliferative activity against human HCC1954 cells assessed as cell viability incubated for 72 hrs Alamar blue assay; type: functional, cell-based; conditions: HCC1954, 72 h; method in brief: as §2
T47D [9] = assay: Antiproliferative activity against human T47D cells assessed reduction in cell number at 1 uM incubated for 72 hrs by Alamar blue assay; type: functional, cell-based; method in brief: as §2
HCC1954 [10] = assay: Antiproliferative activity against human HCC1954 cells assessed as reduction in cell number at 1 uM incubated for 72 hrs Alamar blue assay; type: functional, cell-based; method in brief: as §2
T47D [11] = assay: Induction of cell cycle arrest in human T47D cells assessed as downregulation in CCND1 RNA incubated for 24 hrs; type: functional, cell-based
Method in brief: (§3)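 T47D cells were seeded in 6-well plates for 24 h, then drug-treated for 24 h. RNA was extracted with on-column DNase digestion and checked by A260/A280, and concentrations were normalized. 100 ng RNA was run on the nCounter PanCancer Pathways Panel. Data were normalized per NanoString protocol, and the advanced analysis module calculated differential ratios against DMSO.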

T47D [12] = assay: Induction of cell cycle arrest in human T47D cells assessed as downregulation in CCNE2 RNA incubated for 24 hrs; type: functional, cell-based; method in brief: as §3
T47D [13] = assay: Induction of cell cycle arrest in human T47D cells assessed as downregulation in CCNA2 RNA incubated for 24 hrs; type: functional, cell-based; method in brief: as §3
T47D [14] = assay: Effect on cell cycle pathway in human T47D cells assessed as fold enrichment in cell cycle genes incubated for 24 hrs relative to control; type: functional; method in brief: as §3
T47D [15] = assay: Effect on cell cycle pathway in human T47D cells assessed as fold enrichment in mitotic genes incubated for 24 hrs relative to control; type: functional; method in brief: as §3
T47D [16] = assay: Effect on cell cycle pathway in human T47D cells assessed as fold enrichment in G1/S transition genes incubated for 24 hrs relative to control; type: functional; method in brief: as §3
T47D [17] = assay: Effect on cell cycle pathway in human T47D cells assessed as fold enrichment in cell cycle checkpoint genes incubated for 24 hrs relative to control; type: functional; method in brief: as §3
T47D [18] = assay: Effect on cell cycle pathway in human T47D cells assessed as fold enrichment in S Phase genes incubated for 24 hrs relative to control; type: functional; method in brief: as §3
T47D [19] = assay: Effect on TNFR1 pathway in human T47D cells assessed as fold enrichment in TNFR1-induced proapoptotic signaling incubated for 24 hrs relative to control; type: functional; method in brief: as §3
T47D [20] = assay: Effect on TNFR1 pathway in human T47D cells assessed as fold enrichment in AP1 family of transcription factors incubated for 24 hrs relative to control; type: functional; method in brief: as §3
T47D [21] = assay: Effect on TNFR1 pathway in human T47D cells assessed as fold enrichment in MAPK targets/nuclear events mediated by MAP kinases incubated for 24 hrs relative to control; type: functional; method in brief: as §3
T47D [22] = assay: Effect on TNFR1 pathway in human T47D cells assessed as fold enrichment in RAF-independent MAPK1/3 activation genes incubated for 24 hrs relative to control; type: functional; method in brief: as §3
T47D [23] = assay: Effect on TNFR1 pathway in human T47D cells assessed as fold enrichment in MAP kinase activation genes incubated for 24 hrs relative to control; type: functional; method in brief: as §3

SMILES	Activity (T47D [1])	Activity (T47D [2])	Activity (HCC1954 [3])	Activity (HCC1954 [4])	EC50 (T47D [5])	EC50 (T47D [6])	EC50 (HCC1954 [7])	EC50 (HCC1954 [8])	Activity (T47D [9])	Activity (HCC1954 [10])	other results
CNCCCC1c2ccccc2C=Cc2ccccc21 [PROTRIPTYLINE]	Active	Active	inactive	inactive	7.7 µM	> 10 µM	> 10 µM	> 10 µM	inactive	inactive	
CN(C)CCCN1c2ccccc2Sc2ccc(C(F)(F)F)cc21 [TRIFLUPROMAZINE]	Active	Active	inactive	inactive	5.4 µM	8.6 µM	> 10 µM	> 10 µM	inactive	inactive	Activity (T47D [11]): Active; Activity (T47D [12]): Active; Activity (T47D [13]): Active; fold change (FC) (T47D [14]): 7.33; fold change (FC) (T47D [15]): 7.55; fold change (FC) (T47D [16]): 11.45; fold change (FC) (T47D [17]): 11.45; fold change (FC) (T47D [18]): 10.15; fold change (FC) (T47D [19]): 17.4; fold change (FC) (T47D [20]): 14.91; fold change (FC) (T47D [21]): 1.015; fold change (FC) (T47D [22]): 6.96; fold change (FC) (T47D [23]): 6.02
